Screening data as filed in PubChem.
In the library only some 1.4% were active in any assay of this set; here they are far more common.
TPT1 inhibitor = C. albicans TPT1 enzyme inhibition | recombinant caTPT1, FP RNA substrate dephosphorylation | inhibition, % at 5 µM | hit rate 0.81% among 300,000;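 active = inhibition above the mean of all tested compounds plus 3 SD, set per screening campaign, cut at about 24% in these data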;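 also: plate controls were DMSO alone for no effect and ferristatin control at 100 nM for full effect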
IDE cell inh = cellular human IDE inhibition; P14735; HEK cells, FAbetaB cleavage, fluorescence polarization; inhibition, % at 5.59 µM; hit rate 0.41% among 320,000; AID 434962;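 active = percent inhibition above the average of all tested compounds plus 3 SD, set per screening campaign, cut at about 16% in these data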;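 also: IDE supplied by intact live HEK cells; FP after avidin binding of uncleaved biotin substrate so inhibition keeps polarization high; 0% = DMSO wells and 100% = 60 µM reference IDE inhibitor Ii1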
IDE act = boosts human insulin-degrading enzyme activity in HEK cells; FAbeta-B cleavage, fluorescence polarization; 0% vehicle, 100% cell-free pure enzyme wells; activation, % at 5.96 µM; hit rate 0.073% among 340,000;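 active = activation above the mean of all tested compounds plus 3 SD, set per screening campaign, cut at about 17% in these data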
HNF4A DNA FP = change in binding of human HNF4 alpha to DNA | P41235 | HNF4a-FITC DNA binding, fluorescence polarization, 1 h | activity change, % at 10 µM | hit rate 0.3% among 360,000 | AID 1224865; in the data active = activity change above about 30%, passing the limit was not always enough
Target sequence (P41235 whole entry, looked up): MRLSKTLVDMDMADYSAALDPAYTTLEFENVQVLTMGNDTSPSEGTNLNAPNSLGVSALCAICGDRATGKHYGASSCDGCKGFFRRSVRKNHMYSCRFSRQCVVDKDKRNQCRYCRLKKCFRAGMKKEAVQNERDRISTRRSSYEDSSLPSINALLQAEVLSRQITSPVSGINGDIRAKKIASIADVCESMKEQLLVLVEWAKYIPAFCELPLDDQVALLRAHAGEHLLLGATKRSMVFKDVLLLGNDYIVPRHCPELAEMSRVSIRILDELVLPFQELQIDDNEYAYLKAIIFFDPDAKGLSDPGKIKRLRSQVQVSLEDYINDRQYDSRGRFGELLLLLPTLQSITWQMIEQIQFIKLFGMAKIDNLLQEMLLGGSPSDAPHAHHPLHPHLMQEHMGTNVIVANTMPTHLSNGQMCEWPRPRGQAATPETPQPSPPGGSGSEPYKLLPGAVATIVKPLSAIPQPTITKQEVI
CSN inh = blocks human CSN-mediated cullin deneddylation; inhibition, % at 12.5 µM; hit rate 0.38% among 360,000; Purified CSN, SCF-Nedd8-OG deneddylation, fluorescence polarization; AID 651999;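 active = pattern-corrected inhibition above about 35%, with an unprinted fluorescence ratio check between 0.5 and 1.5, limit read from the data, passing the limit was not always enough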;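 also: 0% = enzyme with substrate and 100% = substrate without enzyme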
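Assay system: purified human Csn5 enzyme expressed in HEK293T cells; measure: % inhibition; also added: SCFSkp2-Nedd8OG substrate at 10 nM final; technique: fluorescence polarization; times: reaction 90 min, room temperature; medium: Tris buffer pH 7.5, NaCl, DTT, Tween-20, trehalose, ovalbumin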
TPT1 inh confirm = confirmation of Candida albicans TPT1 inhibitors; inhibition, % at 5 µM; hit rate 74% among 2,400; recombinant caTPT1, fluorescence polarization, RNase T1 coupled; shares compounds with TPT1 inhibitor;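 active = inhibition above the primary screen limit, the mean inhibition of all tested compounds plus 3 SD, cut at about 25% in these data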
RNase T1 inh = blocks Aspergillus oryzae RNase T1, a TPT1 counter-screen. RNase T1 cleavage, fluorescence polarization, 1536-well. inhibition, % at 5 µM. hit rate 83% among 2,400. shares compounds with TPT1 inhibitor;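 active = inhibition above the solvent-only control well mean plus 3 SD, limit set per screening run, cut at about 23% in these data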;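 also: plate controls were DMSO wells with enzyme for no effect and wells without RNase T1 for full effect; inhibitors block cleavage so intact labeled substrate keeps polarization high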
Numbers without * were called inactive; / = no result given.

SMILES	TPT1 inhibitor	IDE cell inh	IDE act	HNF4A DNA FP	CSN inh	TPT1 inh confirm	RNase T1 inh
COc1ccc(-n2c(O)c(/C=N/NS(=O)(=O)c3cc(C)ccc3C)c3ccccc3c2=O)cc1OC	109*	9	-38	147	56	94*	98*
CCCN(CCC)CC(O)Cn1cc(/C=C/C(=O)c2ccccc2)c2ccccc21 (stereo not drawn)	/	/	4	5	6	/	/
N=C1/C(=C\c2coc3ccc(O)cc3c2=O)C(=O)N=C2SC=CN12	65*	14	-22	30	69	67*	76*
O=C(O)c1ccccc1Nc1ccc([N+](=O)[O-])cc1C(=O)O	1	-1	-1	2	3	/	/
COCCCNC(=O)/C(C#N)=C1\N=C(NC(=O)c2cccs2)c2ccccc21	31*	-1	2	19	12	10	15
O=C(N/N=C/c1ccccc1)c1ccc2c(c1)OCO2	-1	6	4	4	2	/	/
Cc1cn(CC(=O)NCC2CCCO2)c(=O)[nH]c1=O (stereo not drawn)	/	/	0	-6	-1	/	/
Cn1cccc1/C=C1\SC(=S)N(NC(=O)c2ccccc2)C1=O	89*	11	-6	86*	34	91*	111*
O=C(O)c1cccc(NC(=S)NC(=O)c2ccc(-c3ccc(Cl)cc3)o2)c1	0	1	10	8	7	/	/
Nc1c(C(=O)O)sc2nc(-c3ccccc3)cc(-c3ccc(F)cc3)c12	29*	0	-2	35*	8	27*	38*
COc1cc2c(cc1OC)-c1cc(OCCN3CCOCC3)nc(=O)n1CC2	25*	-1	1	3	12	32*	44*
O=C(O)C(Cc1ccccc1)N1C(=O)/C(=C/c2cccnc2)SC1=S (stereo not drawn)	3	0	-1	8	3	/	/
COc1cc(OC)c(C(=O)OCC(=O)NCCc2ccccc2)cc1OC	72*	-2	-2	4	-11	1	6
Cc1cc(C)c(C(N)=O)c(Nc2ccc(F)cc2)n1	-1	1	-1	2	1	/	/
CN(C)c1ccc(C2Nc3ccccc3C(=O)N2NS(C)(=O)=O)cc1 (stereo not drawn)	/	/	4	1	-2	/	/
C=CCN1C(=O)N/C(=C/c2ccc(N3CCOCC3)o2)C1=O	29*	7	/	/	/	105*	113*
CCCCCCCCN1C(=O)[C@H](CC(=O)NCCCOCCCC)C[C@@]2(C(=O)OCC)CCCC=C12	/	/	/	0	2	/	/
O=[N+]([O-])c1ccc(C[n+]2cccc3ccccc32)cc1	56*	4	1	4	17	27*	36*
CC(C)c1ccc(NC(=O)Nc2nnc([C@@H]3C[C@H](O)[C@@H](CO)O3)s2)cc1	/	/	/	4	1	/	/
COc1cc(/C=C2\C(=O)ON=C2c2ccccc2)cc(Cl)c1O	35*	12	-13	-2	2	123*	128*
CCN1C(=O)CS/C1=N\S(=O)(=O)c1ccccc1	-4	10	-6	-4	2	/	/
COc1ccccc1N1CCN(C2C(=O)Nc3ccccc3-n3nnnc32)CC1 (stereo not drawn)	/	/	/	-2	-7	/	/
CC(C)N1CCc2c(sc(NC(=O)c3ccc(C(=O)c4ccccc4)cc3)c2C(N)=O)C1	35*	3	0	7	9	31*	48*
CC(C)NC(=O)C1(C)CN(S(C)(=O)=O)CC(=O)N1Cc1ccc2c(c1)OCO2 (stereo not drawn)	/	/	/	4	-2	/	/
Cc1ccc(-n2nnnc2C(=Cc2ccc(N(C)C)cc2)c2nnnn2-c2ccc(C)cc2)cc1	15	-3	2	20	15	/	/
CCOC(=O)c1sc2cc([N+](=O)[O-])cc(SCC(C)C)c2c1N	32*	4	3	25	20	35*	46*
CCCCCCCC/C=C\CCCCCCCC(=O)NCCO	0	-1	7	2	-7	/	/
C/C(=N\NC(=O)c1c(C)nc2ccccn12)c1ccc(O)cc1O	35*	-6	2	5	3	38*	41*
